Assay outcomes deposited in PubChem by several laboratories.
LMPTP inh – blocks human LMPTP phosphatase. recombinant LMPTP-A, OMFP fluorogenic substrate, fluorescence intensity. inhibition, % at 20 µM. hit rate 0.22% among 360,000;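 active means compounds that cut the enzyme signal by at least half of the control window in the single-dose screen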;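 further: plate controls were DMSO wells with enzyme plus substrate for no effect and substrate without enzyme for full effect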
Target sequence (P24666 whole entry, looked up): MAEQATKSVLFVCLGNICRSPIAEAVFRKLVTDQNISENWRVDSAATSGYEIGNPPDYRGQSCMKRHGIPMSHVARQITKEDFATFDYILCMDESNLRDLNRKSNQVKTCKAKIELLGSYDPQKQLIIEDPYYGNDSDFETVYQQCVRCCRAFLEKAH
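Test system: LMPTP-A phosphatase enzyme. Amount: LMPTP-A at 0.625 nM final in the reaction. Reagent: OMFP substrate, 400 µM final. Times: 50 min at room temperature. Signal: endpoint fluorescence intensity from OMFP dephosphorylation. Read-out basis: % inhibition. Benchmarks: no-enzyme and uninhibited controls.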
Pemphigus Ab inh – human desmoglein-3 autoantibody binding inhibition; AID 588358; hit rate 0.48% among 310,000; binding (percent of control), % at 10 µM; P32926; DSG3-coupled beads, scFv-anti-DSG3-GFP binding, flow cytometry; stronger effect = lower value;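 active means binding more than 3 SD below its plate's average and above zero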;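 further: hits lower antibody fragment binding to DSG3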
Scp-1 inhibitor – Scp-1 (human) phosphatase inhibition; hit rate 0.88% among 340,000; AID 493091; Recombinant Scp1, phosphopeptide, malachite green phosphate absorbance; Q9GZU7; inhibition, % at 20 µM;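 active means inhibition above about 50% at 20 µM, limit read from the data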;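 further: plate controls were DMSO wells with enzyme for no effect and wells lacking enzyme for full effect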
Target sequence (Q9GZU7 76-261 limits assumed): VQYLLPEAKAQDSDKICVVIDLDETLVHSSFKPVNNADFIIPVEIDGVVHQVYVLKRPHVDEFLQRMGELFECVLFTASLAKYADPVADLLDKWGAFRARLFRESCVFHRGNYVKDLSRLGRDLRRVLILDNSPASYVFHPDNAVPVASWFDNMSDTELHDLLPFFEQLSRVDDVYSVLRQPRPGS
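Times: enzyme reaction 45 min at room temperature, colour 5 min, stabilisation 30 min. Material: SCP-1 catalytic fragment, aa 76-261. Medium: Acidic Tris acetate buffer with magnesium and detergent. Signal: colorimetric free-phosphate detection, absorbance 630 nm. Read-out basis: % inhibition of SCP-1 phosphate liberation. Reagent: Phosphorylated 17-residue peptide substrate.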
SUMO1 PPI mod – SUMO1-SIM interaction modulation; inhibition, % at 20 µM; hit rate 0.33% among 360,000; P63165; SUMO1 binding to a labelled peptide, TR-FRET, 1 h; in the data active means inhibition above about 37%
Target sequence (P63165 whole entry, looked up): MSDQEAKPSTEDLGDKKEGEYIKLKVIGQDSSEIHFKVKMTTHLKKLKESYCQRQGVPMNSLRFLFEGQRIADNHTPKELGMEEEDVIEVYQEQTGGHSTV
STEP inh – inhibitors of human striatal-enriched phosphatase STEP; P54829; recombinant STEP, OMFP fluorogenic substrate, fluorescence; inhibition, % at 20 µM; hit rate 0.25% among 360,000;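 active means inhibition at 20 µM, scaled per plate between control wells, above about 37%, limit read from the data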;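 further: 0% = DMSO with enzyme and substrate and 100% = substrate only without enzyme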
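Material: STEP (striatal-enriched tyrosine phosphatase) enzyme, cell-free; Compound dosing: 20 µM single dose in 1% DMSO; Technique: fluorescence read at 480 nm ex / 540 nm em; Times: reaction 20 min, ambient temperature; Medium: 50 mM Bis-Tris pH 6.0 with 2.5 mM DTT and 0.005% Tween 20; Also added: OMFP at 25 µM.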
Starred values were filed as active, the others as inactive. Rows were chosen to be rich in hits. Some 1.7% of all compounds tested hit in one or more screens of this group.

How did CCOC(=O)c1ccc(NC(=S)NC(=O)COc2ccccc2)cc1 do in these assays?
LMPTP inh: 3; Scp-1 inhibitor: -10; SUMO1 PPI mod: -5; STEP inh: -3

How did CN(Cc1ccccc1)C1=CC(=[N+]2CCCCC2)CC(C)(C)C1 do in these assays?
LMPTP inh: 2; Pemphigus Ab inh: 127; Scp-1 inhibitor: 104*; SUMO1 PPI mod: -2; STEP inh: 0

Results for Cc1ccc(NC(=O)CSC(C)C(=O)OCC(=O)N2CCN(C(=O)c3ccco3)CC2)cc1 (stereo not given) ?
LMPTP inh: 0; Pemphigus Ab inh: 103; Scp-1 inhibitor: 11; SUMO1 PPI mod: 2; STEP inh: 4

What do the screens show for `O=C(O)c1ccc(-n2cccc2/C=N\NC(=O)c2cc3cc(Br)ccc3o2)cc1`?
LMPTP inh: 23; Pemphigus Ab inh: 87; Scp-1 inhibitor: 80*; SUMO1 PPI mod: 84*; STEP inh: 14

Results for CC(C)/C(C=O)=C(/NC1CCCCC1)c1ccccc1 ?
LMPTP inh: 3; Pemphigus Ab inh: 91; Scp-1 inhibitor: -7; SUMO1 PPI mod: 5; STEP inh: 2

What do the screens show for `Cc1cc(C)cc(NC(=O)Cn2ncn3c(cc4ccccc43)c2=O)c1`?
LMPTP inh: -1; Pemphigus Ab inh: 82*; Scp-1 inhibitor: 6; SUMO1 PPI mod: -3; STEP inh: -3

What do the screens show for `COc1cccc(CNc2ccc(S(=O)(=O)Nc3nccs3)cc2)c1O`?
LMPTP inh: 0; Pemphigus Ab inh: 104; Scp-1 inhibitor: -5; SUMO1 PPI mod: 38*; STEP inh: 2

How did CCOC(=O)Nc1ccc(OC(=O)Oc2ccc(NC(=O)OCC)cc2)cc1 do in these assays?
LMPTP inh: 1; Pemphigus Ab inh: 78*; Scp-1 inhibitor: -10; SUMO1 PPI mod: 1; STEP inh: -1

Results for O=C(NCCCN=C1NS(=O)(=O)c2ccccc21)c1ccc(Cl)cc1 ?
LMPTP inh: -1; Pemphigus Ab inh: 107; Scp-1 inhibitor: -2; SUMO1 PPI mod: -2; STEP inh: 1

Results for CC(Sc1nnnn1C)C(=O)Nc1cc(S(=O)(=O)N2CCCCC2)ccc1Cl (stereo not given) ?
LMPTP inh: -1; Pemphigus Ab inh: 105; Scp-1 inhibitor: -10; SUMO1 PPI mod: 16; STEP inh: -1

How did CCn1c(SCC(=O)NC(=O)NCc2ccco2)nc2sc(C)c(C)c2c1=O do in these assays?
LMPTP inh: 30; Pemphigus Ab inh: 98; Scp-1 inhibitor: 44; SUMO1 PPI mod: 50*; STEP inh: 4

What do the screens show for `Cn1c(=O)c(=O)n(C)c2cc(S(=O)(=O)N3CCCC3C(=O)NCc3ccco3)ccc21` (stereo not given)?
LMPTP inh: -2; Pemphigus Ab inh: 88; Scp-1 inhibitor: -2; SUMO1 PPI mod: 2; STEP inh: -4

What do the screens show for `C/C(CC(=O)NCc1ccco1)=N\NC(=O)Cc1ccccc1`?
LMPTP inh: -2; Pemphigus Ab inh: 121; Scp-1 inhibitor: -2; SUMO1 PPI mod: 1; STEP inh: -2

Results for Cc1ccc([N+](=O)[O-])c(NC(=O)COC(=O)CCNS(=O)(=O)c2cccs2)c1C ?
LMPTP inh: 0; Pemphigus Ab inh: 100; SUMO1 PPI mod: -5; STEP inh: 1

What do the screens show for `CCOc1ccc(NC(=O)CN(C)C(=O)c2ccc(N3CCCCC3)c([N+](=O)[O-])c2)cc1OCC`?
LMPTP inh: -9; Pemphigus Ab inh: 108; Scp-1 inhibitor: -7; SUMO1 PPI mod: -52; STEP inh: 0

What do the screens show for `O=c1cc(-c2cc3ccccc3o2)c2cc(O)ccc2o1`?
LMPTP inh: 58*; Scp-1 inhibitor: 28; SUMO1 PPI mod: -7; STEP inh: 12

How did CCc1nc2ccc(C(=O)N3CCN(C)CC3)cn2c1N(C)CCCc1ccccc1 do in these assays?
LMPTP inh: -5; SUMO1 PPI mod: 1; STEP inh: -1

How did CS(=O)(=O)Nc1ccccc1C(=O)Nc1ccccc1Cl do in these assays?
LMPTP inh: 0; Pemphigus Ab inh: 66*; Scp-1 inhibitor: -7; SUMO1 PPI mod: -3; STEP inh: -8

How did CCN(CC)CCNC(=O)c1ccc(NC(=O)c2cc(-c3ccco3)nc3ccccc23)cc1 do in these assays?
LMPTP inh: 5; Pemphigus Ab inh: 109; Scp-1 inhibitor: 15; SUMO1 PPI mod: -19; STEP inh: 1

What do the screens show for `O=C(O)/C=C\C(=O)NCc1cccnc1`?
LMPTP inh: -1; Pemphigus Ab inh: 91; Scp-1 inhibitor: 0; SUMO1 PPI mod: -1; STEP inh: 0

What do the screens show for `O=S(=O)(NCC(O)COCc1ccco1)c1cccs1` (stereo not given)?
LMPTP inh: 0; Pemphigus Ab inh: 106; Scp-1 inhibitor: 65*; SUMO1 PPI mod: 2; STEP inh: 2

What do the screens show for `Oc1ccc(N2CCN(Cc3nc4ccccc4[nH]3)CC2)cc1`?
LMPTP inh: 6; Pemphigus Ab inh: 114; Scp-1 inhibitor: -5; SUMO1 PPI mod: 2; STEP inh: 1

What do the screens show for `Cc1cccc(-c2nc(NCCCN3CCOCC3)c3ccccc3n2)c1`?
LMPTP inh: 67*; Pemphigus Ab inh: 103; Scp-1 inhibitor: -9; SUMO1 PPI mod: 3; STEP inh: 4

How did O=C1NN(c2cccc(Br)c2)C(=O)/C1=C/c1ccc(-c2cc([N+](=O)[O-])ccc2O)o1 do in these assays?
LMPTP inh: 77*; Pemphigus Ab inh: 82*; Scp-1 inhibitor: 99*; SUMO1 PPI mod: 102*; STEP inh: 70*

Results for COc1cc(N2C(=O)CSC23C(=O)Nc2ccccc23)cc(OC)c1OC (stereo not given) ?
LMPTP inh: -2; Pemphigus Ab inh: 92; Scp-1 inhibitor: -7; SUMO1 PPI mod: 0; STEP inh: -9

What do the screens show for `O=C(Nc1cccc(S(=O)(=O)NC2=NCCC2)c1)c1cc(-c2ccco2)nc2ccccc12`?
LMPTP inh: 61*; Pemphigus Ab inh: 64; Scp-1 inhibitor: 90*; SUMO1 PPI mod: 23; STEP inh: 6

What do the screens show for `CC(=O)c1ccc(NC(=O)c2ccc3nc(-c4ccco4)c(-c4ccco4)nc3c2)cc1`?
LMPTP inh: 86*; Pemphigus Ab inh: 70; Scp-1 inhibitor: 83*; SUMO1 PPI mod: 96*; STEP inh: 89*

Results for Clc1cccc(Cl)c1Cn1cnc(=NCc2ccco2)c2[nH]cnc21 ?
LMPTP inh: 84*; Pemphigus Ab inh: 105; Scp-1 inhibitor: 6; SUMO1 PPI mod: 2; STEP inh: 4

How did Cn1c(C(=O)N[C@@H](Cc2ccccc2)C(=O)O)cc2cc(Cl)ccc21 do in these assays?
LMPTP inh: -3; Pemphigus Ab inh: 99; Scp-1 inhibitor: -19; SUMO1 PPI mod: 5; STEP inh: 1

What do the screens show for `COc1ccc(OC)c(/C=N/NC(=O)C(=O)N/N=C/c2cc(OC)ccc2OC)c1`?
LMPTP inh: 1; Pemphigus Ab inh: 54*; Scp-1 inhibitor: 0; SUMO1 PPI mod: 1; STEP inh: 2
